Source: ChEMBL document CHEMBL1130433, “Effects of log P and phenyl ring conformation on the binding of 5-phenylhydantoins to the voltage-dependent sodium channel” (J Med Chem, 1997)

Target: Sodium channel alpha subunits; brain (Types I, II, III) (Rattus norvegicus, UniProt P04775+P04774+P08104)
Assay: Inhibition of [3H]BTX-B binding to Neuronal voltage-dependent sodium channel of rat cerebral cortex synaptoneurosomes
Type: tissue-based
Method in brief: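 Ice-cold buffer dilution, GF/C filtration, scintillation counting. Nonspecific binding measured with 300 μM veratridine. Triplicates with a 40 μM DPH control tube. IC50 by Probit analysis, excluding points below 10% or above 90% inhibition.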

`O=C1NC(=O)C2(CCCc3ccccc32)N1` (centres undefined) showed an IC50 of 851 µM.

In the case of `O=C1NC(=O)C2(CCc3ccccc32)N1` (centres undefined), the IC50 was 2112 µM.

`O=C1NC(=O)C2(CCCCCc3ccccc32)N1` (centres undefined) gave an IC50 of 251 µM.

With `CC12C(=O)NC(=O)N1CCc1ccccc12` (centres undefined) the IC50 was 250 µM.

`CCN1C(=O)NC(=O)[C@@]1(C)c1ccccc1` showed an IC50 of 720 µM.

`CCCCC1(c2ccccc2C)NC(=O)NC1=O` (centres undefined) was tested, and the IC50 was 225 µM.

Work on `CCCCC1(c2ccc(C)cc2)NC(=O)NC1=O` (centres undefined) yielded an IC50 of 95 µM.

`O=C1NC(=O)C2(CCCCc3ccccc32)N1` (centres undefined) showed an IC50 of 251 µM.

In the case of `CCCCC1(c2cccc(C)c2)NC(=O)NC1=O` (centres undefined), the IC50 was 58 µM.
